Measured values from ChEMBL document CHEMBL1122288, “Relationship between metabolism and radioprotective activity of 2-phenylthiazolidine and its m-bromo derivative” (J Med Chem, 1983).

What was measured:
[1] = tested on: Mus musculus; test: fecal levels excreted after administration of 2-phenylthiazolidine (500 mg/kg) to mice measured at 0-30h; assay type: ADME, organism-based; conditions: in vivo
How it was run: (§1)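 Radiolabelled compound ([³⁵S] or [α-¹⁴C]) given intraperitoneally in Miglyol 812 to mice, which were then housed in separate metabolic cages and fed normally. Faeces were collected over 0-30 h, pounded and counted by liquid scintillation. Values are percent of injected dose, given as mean ± standard error. Each line has its own number of experiments.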

[2] = tested on: Mus musculus; test: Percent survival at 6 hr time interval between administration (500 mg/kg, ip) and irradiation* in mice; assay type: functional
[3] = tested on: Mus musculus; test: Percent survival at 1 hr time interval between administration (500 mg/kg, ip) and irradiation* in mice; assay type: functional
[4] = species: Mus musculus; test: Lethal dose in mice; assay type: functional
[5] = tested on: Mus musculus; test: Percent survival at 2 hr time interval between administration (500 mg/kg, ip) and irradiation* in mice; assay type: functional
[6] = tested on: Mus musculus; test: Percent survival at 15 min time interval between administration (500mg/kg, ip) and irradiation* in mice; assay type: functional
[7] = tested on: Mus musculus; test: fecal levels excreted after administration of benzaldehyde (250 mg/kg) to mice measured at 0-30h; assay type: ADME, organism-based; conditions: in vivo
How it was run: (§2)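 [α-14C]Benzaldehyde was given at 250 mg/kg intraperitoneally in Miglyol 812. Mice were kept in separate metabolic cages and fed normally. Urine was collected at 6, 24 and 30 h, and feces were pounded. Radioactivity was measured by liquid scintillation counting and expressed as percent of injected dose excreted, given as mean ± standard error of 4 experiments.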

[8] = urine levels excreted after administration of benzaldehyde (250 mg/kg) to mice measured at 0-24 hr; assay type: ADME, organism-based; conditions: mouse, read-out: Excretion; how it was run: as §2
[9] = tested on: Mus musculus; test: urine levels excreted after administration of benzaldehyde (250 mg/kg) to mice measured at 0-6 hr; assay type: ADME, organism-based; conditions: in vivo; how it was run: as §2
[10] = urine levels excreted after administration of benzaldehyde (250 mg/kg) to mice measured at 24-30 hr; assay type: ADME, organism-based; conditions: mouse, read-out: Excretion; how it was run: as §2
[11] = tested on: Mus musculus; test: fecal levels excreted after administration of 2-(3-bromophenyl)thiazolidine(500 mg/kg) to mice measured at 0-30h; assay type: ADME, organism-based; conditions: in vivo; how it was run: as §1
[12] = tested on: Mus musculus; test: urine levels excreted after administration of cysteamine (175 mg/kg) to mice measured at 0-24 hr; assay type: ADME, organism-based; conditions: in vivo
How it was run: (§3)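 [³⁵S]cysteamine 175 mg/kg given intraperitoneally in Miglyol 812 to mice, which were then housed in separate metabolic cages and fed normally. Urine was sampled at 6, 24 and 30 h and counted by liquid scintillation. Values are percent of injected dose excreted, as mean ± standard error of 4-5 experiments. The Mann-Whitney-Wilcoxon test was used for significance.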

[13] = tested on: Mus musculus; test: urine levels excreted after administration of cysteamine (175 mg/kg) to mice measured at 0-6 hr; assay type: ADME, organism-based; conditions: in vivo; how it was run: as §3
[14] = tested on: Mus musculus; test: Percent survival at 2 hr time interval between administration (225 mg/kg, ip) and irradiation* in mice; assay type: functional
[15] = urine levels excreted after administration of cysteamine (175 mg/kg) to mice measured at 24-30 hr; assay type: ADME, organism-based; conditions: mouse, read-out: Excretion; how it was run: as §3
[16] = tested on: Mus musculus; test: Percent survival at 1 hr time interval between administration (225mg/kg, ip) and irradiation* in mice; assay type: functional
[17] = tested on: Mus musculus; test: Percent survival at 15 min time interval between administration (225 mg/kg, ip) and irradiation* in mice; assay type: functional
[18] = tested on: Mus musculus; test: faecal levels excreted after administration of cysteamine (175 mg/kg) to mice measured at 0-30h; assay type: ADME, organism-based; conditions: in vivo; how it was run: as §1

Which Excretion [1] does the source give for `c1ccc(C2NCC[35S]2)cc1` (stereo in doubt; 1b) here?
The Excretion was 0.6%.

For `c1ccc(C2NCCS2)cc1` (stereo not drawn), which Survival [2] is on record?
The Survival was 85%.

What about the Survival [3] of the same compound?
Its Survival is 100%.

What about the LD50 [4] of the same compound?
Its LD50 is 1000 mg/kg.

And the Survival [5]?
The Survival was 100%.

What about the Survival [6] of the same compound?
The Survival was 100%.

With `c1ccc(C2NCC[35S]2)cc1` (stereo in doubt; 1a) as the compound, how does the Excretion [1] read?
The Excretion was 0.42%.

Which Excretion [7] does the source give for `O=Cc1ccccc1` [BENZALDEHYDE] here?
The Excretion was 0.43%.

What about the dose excreted [8] of the same compound?
The dose excreted was 84.2%.

What about the Excretion [9] of the same compound?
Its Excretion is 52.6%.

What about the dose excreted [10] of the same compound?
Its dose excreted is 5%.

For `Brc1cccc(C2NCCS2)c1` (stereo not drawn), which Survival [3] is on record?
The Survival was 100%.

And the LD50 [4]?
Its LD50 is 1000 mg/kg.

What about the Survival [6] of the same compound?
Its Survival is 20%.

What about the Excretion [11] of the same compound?
The Excretion was 0.43%.

With `NCCS` [CYSTEAMINE] as the compound, how does the Excretion [12] read?
The Excretion was 55.7%.

And the LD50 [4]?
The LD50 was 450 mg/kg.

What about the Excretion [13] of the same compound?
The Excretion was 42.6%.

What about the Survival [14] of the same compound?
The Survival was 45%.

And the dose excreted [15]?
Its dose excreted is 4.1%.

And the Survival [16]?
The Survival was 80%.

What about the Survival [17] of the same compound?
The Survival was 95%.

What about the Excretion [18] of the same compound?
The Excretion was 0.92%.
